ChEMBL document CHEMBL1649147, “Antistaphylococcal activity of dihydrophthalazine antifolates, a family of novel antibacterial drugs” (2009)
Values after ≈ are worked out from the molar mass of the structure shown.

What was measured:
[1] = test system: coagulase-negative staphylococci; assay: Antibacterial activity against methicillin-resistant coagulase-negative staphylococci by agar dilution method
Staphylococcus aureus [2] = assay: Antibacterial activity against Tmp-susceptible Staphylococcus aureus by agar dilution method; assay type: functional
How it was run: (§1)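 MICs by agar dilution on Mueller-Hinton agar following CLSI guidelines. S. aureus ATCC 29213 and E. faecalis ATCC 29212 were run as quality controls with each set, and test-strain MICs were kept only if control MICs fell within acceptable ranges.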

[3] = test system: Staphylococcus epidermidis; assay: Antibacterial activity against coagulase-negative Staphylococcus epidermidis 057 after 10 passages in MBH without antibiotic by agar dilution method; assay type: functional
How it was run: (§2)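 After drug-selective serial passage, selected clones were passaged 10 times in antibiotic-free MHB. MICs were then redetermined, and the change is expressed as log2 dilution steps.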

[4] = test system: coagulase-negative staphylococci; assay: Antibacterial activity against methicillin-susceptible coagulase-negative staphylococci by agar dilution method
Staphylococcus aureus [5] = assay: Antibacterial activity against methicillin-susceptible Staphylococcus aureus ATCC 29213 by broth macrodilution method; assay type: functional; details: ATCC29213
Staphylococcus aureus [6] = assay: Antibacterial activity against methicillin-resistant Staphylococcus aureus 145 by broth macrodilution method; assay type: functional
Staphylococcus aureus [7] = assay: Antibacterial activity against methicillin-susceptible Staphylococcus aureus 505 by broth macrodilution method; assay type: functional
Staphylococcus aureus [8] = assay: Antibacterial activity against Staphylococcus aureus 145 assessed as change in MIC by agar dilution method after serial passages in the absence of antibiotic relative to control; assay type: functional
How it was run: as §2

[9] = test system: Staphylococcus epidermidis; assay: Antibacterial activity against coagulase-negative Staphylococcus epidermidis 051 by agar dilution method; assay type: functional
How it was run: as §1

[10] = test system: Staphylococcus epidermidis; assay: Antibacterial activity against methicillin-resistant coagulase-negative Staphylococcus epidermidis 345 by broth macrodilution method; assay type: functional
[11] = test system: Staphylococcus epidermidis; assay: Antibacterial activity against methicillin-susceptible coagulase-negative Staphylococcus epidermidis 057 by broth macrodilution method; assay type: functional
[12] = test system: Staphylococcus epidermidis; assay: Antibacterial activity against methicillin-resistant, vancomycin-intermediate coagulase-negative Staphylococcus epidermidis 225 by agar dilution method; assay type: functional
How it was run: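 Agar dilution on Mueller-Hinton agar per CLSI guidelines. S. aureus ATCC 29213 and E. faecalis ATCC 29212 were run with each set, and test MICs were accepted only when the control strains fell within acceptable ranges.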

[13] = test system: Staphylococcus epidermidis; assay: Antibacterial activity against coagulase-negative Staphylococcus epidermidis 345 assessed as change in MIC by agar dilution method after serial passages in the absence of antibiotic relative to control; assay type: functional
How it was run: as §2

[14] = test system: Staphylococcus epidermidis; assay: Antibacterial activity against coagulase-negative Staphylococcus epidermidis 345 by agar dilution method; assay type: functional
How it was run: as §1

[15] = test system: Staphylococcus epidermidis; assay: Antibacterial activity against methicillin-susceptible coagulase-negative Staphylococcus epidermidis 051 by broth macrodilution method; assay type: functional
[16] = test system: Staphylococcus epidermidis; assay: Antibacterial activity against coagulase-negative Staphylococcus epidermidis 225 assessed as change in MIC by agar dilution method after serial passages in presence of antibiotic relative to control; assay type: functional
How it was run: (§3)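 Serial passage under drug. Inoculum was ~1 × 10^6 CFU/ml from overnight MHA growth, in 1 ml MHB at 35°C for 24 h. Drug ranged from 4 log2 steps above to 3 log2 steps below the MIC. […] MIC change is given as log2 steps.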

[17] = test system: Staphylococcus epidermidis; assay: Antibacterial activity against coagulase-negative Staphylococcus epidermidis 345 assessed as change in MIC by agar dilution method after serial passages in presence of antibiotic relative to control; assay type: functional
How it was run: as §3

[18] = test system: coagulase-negative staphylococci; assay: Antibacterial activity against Tmp-resistant coagulase-negative staphylococci by agar dilution method
Staphylococcus aureus [19] = assay: Antibacterial activity against Tmp-resistant Staphylococcus aureus by agar dilution method; assay type: functional
How it was run: as §1

Staphylococcus aureus [20] = assay: Antibacterial activity against methicillin-resistant Staphylococcus aureus ATCC 43300 after 50 passages by agar dilution method; assay type: functional; details: ATCC43300
How it was run: as §3

Staphylococcus aureus [21] = assay: Antibacterial activity against vancomycin-resistant Staphylococcus aureus VRS1 after 10 passages in MHB without antibiotic by agar dilution method; assay type: functional
How it was run: (§4)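 Clones from the end of drug passage were transferred 10 times in MHB without antibiotic, then retested by agar dilution. MIC change is expressed as log2 dilution steps.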

Staphylococcus aureus [22] = assay: Antibacterial activity against vancomycin-resistant Staphylococcus aureus VRS1 assessed as change in MIC by agar dilution method after serial passages in the absence of antibiotic relative to control; assay type: functional
How it was run: as §4

[23] = test system: Staphylococcus epidermidis; assay: Antibacterial activity against coagulase-negative Staphylococcus epidermidis 057 by agar dilution method; assay type: functional
How it was run: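 Agar dilution MIC determined on Mueller-Hinton agar following CLSI guidelines. S. aureus ATCC 29213 and Enterococcus faecalis ATCC 29212 were run as quality controls with each set, and test MICs were accepted only when the control MICs fell within acceptable ranges. Test organism was a coagulase-negative S. epidermidis strain.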

Staphylococcus aureus [24] = assay: Antibacterial activity against methicillin-resistant Staphylococcus aureus 507 by broth macrodilution method; assay type: functional
[25] = test system: Staphylococcus epidermidis; assay: Antibacterial activity against coagulase-negative Staphylococcus epidermidis 345 after 10 passages in MBH without antibiotic by agar dilution method; assay type: functional
How it was run: as §2

[26] = test system: Staphylococcus epidermidis; assay: Antibacterial activity against coagulase-negative Staphylococcus epidermidis 057 assessed as change in MIC by agar dilution method after serial passages in presence of antibiotic relative to control; assay type: functional
How it was run: as §3

[27] = test system: Staphylococcus epidermidis; assay: Antibacterial activity against coagulase-negative Staphylococcus epidermidis 051 assessed as change in MIC by agar dilution method after serial passages in presence of antibiotic relative to control; assay type: functional
How it was run: as §3

Staphylococcus aureus [28] = assay: Antibacterial activity against Staphylococcus aureus 505 assessed as change in MIC by agar dilution method after serial passages in presence of antibiotic relative to control; assay type: functional
How it was run: as §3

[29] = test system: Staphylococcus epidermidis; assay: Antibacterial activity against coagulase-negative Staphylococcus epidermidis 051 assessed as change in MIC by agar dilution method after serial passages in the absence of antibiotic relative to control; assay type: functional
How it was run: as §2

Staphylococcus aureus [30] = assay: Antibacterial activity against vancomycin-resistant Staphylococcus aureus VRS1 assessed as change in MIC by agar dilution method after serial passages in presence of antibiotic relative to control; assay type: functional
How it was run: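 Daily serial passage for up to 50 days at 35°C for 24 h in 1 ml MHB. […] Each transfer used 10 µl from the tube nearest the MIC (1–2 dilutions below) with the same turbidity as the drug-free control. […] MICs were measured by agar dilution, with changes given as log2 steps.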

[31] = test system: Staphylococcus epidermidis; assay: Antibacterial activity against methicillin-resistant coagulase-negative Staphylococcus epidermidis 197 after 50 passages by agar dilution method; assay type: functional
How it was run: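 Daily serial passage for up to 50 days at 35°C for 24 h in 1 ml MHB. Each transfer used 10 µl from the tube nearest the MIC (1–2 dilutions below) with the same turbidity as the drug-free control. MICs were measured by agar dilution, with changes given as log2 steps.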

Staphylococcus aureus [32] = assay: Antibacterial activity against Staphylococcus aureus 145 assessed as change in MIC by agar dilution method after serial passages in presence of antibiotic relative to control; assay type: functional
How it was run: as §3

Staphylococcus aureus [33] = assay: Antibacterial activity against methicillin-susceptible, vancomycin-intermediate Staphylococcus aureus 505 by broth macrodilution method; assay type: functional
Staphylococcus aureus [34] = assay: Antibacterial activity against Staphylococcus aureus ATCC 29213 assessed as change in MIC by agar odilution method after serial passages in presence of antibiotic relative to control; assay type: functional, ATCC29213
How it was run: as §3

Staphylococcus aureus [35] = assay: Antibacterial activity against Staphylococcus aureus 145

Compound | MIC50 [1] [µg/mL] | MIC90 [1] [µg/mL] | MIC50 (Staphylococcus aureus [2]) [µg/mL] | MIC90 (Staphylococcus aureus [2]) [µg/mL] | MIC [3] [µg/mL] | MIC90 [4] [µg/mL] | MIC (Staphylococcus aureus [5]) [µg/mL] | MIC (Staphylococcus aureus [6]) [µg/mL] | MIC (Staphylococcus aureus [7]) [µg/mL] | fold change (FC) (Staphylococcus aureus [8]) | MIC [9] [µg/mL] | MIC [10] [µg/mL] | MIC [11] [µg/mL] | MIC [12] [µg/mL] | fold change (FC) [13] | MIC [14] [µg/mL] | MIC [15] [µg/mL] | fold change (FC) [16] | fold change (FC) [17] | MIC50 [18] [µg/mL] | also measured
COc1cc(Cc2cnc(N)nc2N)cc(/C=C/C(=O)N2N=Cc3ccccc3C2c2cnc(N3CCOCC3)nc2)c1OC (stereo not drawn) | 0.06 (≈ 0.0987 µM) | 0.5 (≈ 0.823 µM) | 0.03 (≈ 0.0494 µM) | 0.06 (≈ 0.0987 µM) | 128 (≈ 211 µM) | 0.06 (≈ 0.0987 µM) | 0.06 (≈ 0.0987 µM) | 0.25 (≈ 0.411 µM) | 0.03 (≈ 0.0494 µM) | 0 | 0.5 (≈ 0.823 µM) | 0.125 (≈ 0.206 µM) | 4 (≈ 6.58 µM) | 0.25 (≈ 0.411 µM) | -1 | 0.06 (≈ 0.0987 µM) | 0.25 (≈ 0.411 µM) | 10 | 6 | 0.125 (≈ 0.206 µM) | MIC90 [18]: 1 µg/mL (≈ 1.65 µM); MIC50 (Staphylococcus aureus [19]): 0.25 µg/mL (≈ 0.411 µM); MIC90 (Staphylococcus aureus [19]): 0.5 µg/mL (≈ 0.823 µM); MIC (Staphylococcus aureus [20]): 2 µg/mL (≈ 3.29 µM); MIC (Staphylococcus aureus [21]): > 128 µg/mL; fold change (FC) (Staphylococcus aureus [22]): 0; MIC [23]: 8 µg/mL (≈ 13.2 µM); MIC (Staphylococcus aureus [24]): 0.25 µg/mL (≈ 0.411 µM); MIC [25]: 2 µg/mL (≈ 3.29 µM); fold change (FC) [26]: 5; fold change (FC) [27]: 7; fold change (FC) (Staphylococcus aureus [28]): 6; fold change (FC) [29]: -6; fold change (FC) (Staphylococcus aureus [30]): 8; MIC [31]: 1 µg/mL (≈ 1.65 µM); fold change (FC) (Staphylococcus aureus [32]): 9; MIC (Staphylococcus aureus [33]): 0.03 µg/mL (≈ 0.0494 µM); fold change (FC) (Staphylococcus aureus [34]): 4; MIC (Staphylococcus aureus [35]): 0.25 µg/mL (≈ 0.411 µM)
COc1ncc(C2c3ccccc3C=NN2C(=O)/C=C/c2cc(Cc3cnc(N)nc3N)cc(OC)c2OC)cn1 (stereo not drawn) | 0.06 (≈ 0.109 µM) | 0.5 (≈ 0.905 µM) | 0.03 (≈ 0.0543 µM) | 0.03 (≈ 0.0543 µM) | 128 (≈ 232 µM) | 0.06 (≈ 0.109 µM) | 0.03 (≈ 0.0543 µM) | 0.25 (≈ 0.452 µM) | 0.03 (≈ 0.0543 µM) | -4 | 0.25 (≈ 0.452 µM) | 0.06 (≈ 0.109 µM) | 8 (≈ 14.5 µM) | 0.25 (≈ 0.452 µM) | -3 | 0.125 (≈ 0.226 µM) | 0.125 (≈ 0.226 µM) | 9 | 7 | 0.125 (≈ 0.226 µM) | MIC90 [18]: 0.5 µg/mL (≈ 0.905 µM); MIC50 (Staphylococcus aureus [19]): 0.25 µg/mL (≈ 0.452 µM); MIC90 (Staphylococcus aureus [19]): 0.5 µg/mL (≈ 0.905 µM); MIC (Staphylococcus aureus [20]): 4 µg/mL (≈ 7.24 µM); MIC (Staphylococcus aureus [21]): 128 µg/mL (≈ 232 µM); fold change (FC) (Staphylococcus aureus [22]): -1; MIC [23]: 8 µg/mL (≈ 14.5 µM); MIC (Staphylococcus aureus [24]): 0.06 µg/mL (≈ 0.109 µM); MIC [25]: 2 µg/mL (≈ 3.62 µM); fold change (FC) [26]: 4; fold change (FC) [27]: 8; fold change (FC) (Staphylococcus aureus [28]): 6; fold change (FC) [29]: -2; fold change (FC) (Staphylococcus aureus [30]): 9; MIC [31]: 1 µg/mL (≈ 1.81 µM); fold change (FC) (Staphylococcus aureus [32]): 9; MIC (Staphylococcus aureus [33]): 0.016 µg/mL (≈ 0.029 µM); fold change (FC) (Staphylococcus aureus [34]): 8; MIC (Staphylococcus aureus [35]): 0.5 µg/mL (≈ 0.905 µM)
